Test results published in ChEMBL document CHEMBL1124700, “1,4-Dihydronaphthoquinones, hydroindoloquinones, benzofurans, and benzothiophenes as inhibitors of 5-lipoxygenase. Synthesis and structure-activity studies” (J Med Chem, 1990).

How the values were obtained:
Rattus norvegicus [1] = species on record: Rattus norvegicus; assay: In vitro inhibition of LTC4/D4 (leukotriene) production in rat peritoneal mononuclear cells.; format: functional, cell-based
How it was run: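 Rat peritoneal mononuclear cells challenged with calcium ionophore A23187 in presence of cysteine. Initial screen at 10 μg/mL, duplicate determinations, expressed as percent of control. IC50 from follow-up testing, interpolated from log dose–response plot. LTC4/D4 measured by guinea pig ileum bioassay (atropinized, mepyramine-treated) or, later, LTC4-selective radioimmunoassay.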

[2] = molecular target: T1, Polyunsaturated fatty acid 5-lipoxygenase (Rattus norvegicus) (UniProt P12527); assay: Ex vivo inhibition of LTB4 production in rat blood following 50 mg/kg p.o.; format: functional, organism-based; set-up: dose 50 mg/kg; settings: at 50 mg/kg
T1 sequence (whole entry): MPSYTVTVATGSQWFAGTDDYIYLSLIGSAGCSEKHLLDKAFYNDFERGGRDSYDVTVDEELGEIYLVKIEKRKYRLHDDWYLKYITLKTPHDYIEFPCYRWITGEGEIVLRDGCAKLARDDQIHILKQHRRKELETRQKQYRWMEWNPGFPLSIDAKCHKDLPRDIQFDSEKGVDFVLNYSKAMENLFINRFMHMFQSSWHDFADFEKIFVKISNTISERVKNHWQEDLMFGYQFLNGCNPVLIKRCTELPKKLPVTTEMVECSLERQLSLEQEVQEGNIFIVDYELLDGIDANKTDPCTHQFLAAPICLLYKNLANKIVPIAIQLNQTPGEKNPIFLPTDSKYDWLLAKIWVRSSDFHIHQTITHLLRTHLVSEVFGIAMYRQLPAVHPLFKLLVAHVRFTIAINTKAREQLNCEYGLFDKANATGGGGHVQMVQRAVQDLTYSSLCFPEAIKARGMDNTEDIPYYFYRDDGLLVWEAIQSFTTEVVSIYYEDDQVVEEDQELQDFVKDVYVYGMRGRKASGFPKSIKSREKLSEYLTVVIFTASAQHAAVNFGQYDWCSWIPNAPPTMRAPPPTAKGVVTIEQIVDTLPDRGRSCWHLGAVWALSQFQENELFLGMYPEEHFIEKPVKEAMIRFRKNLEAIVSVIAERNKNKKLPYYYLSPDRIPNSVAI
How it was run: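 Male Sprague-Dawley rats (225–275 g), fasted 18 h, given test compound orally at 50 mg/kg; controls got vehicle; five rats per compound. At 2 h, anesthetized; heparinized blood from vena cava. Blood (1.0 mL) stimulated with A23187 (30 μM), 30 min, 37 °C; plasma LTB4 by radioimmunoassay. Percent inhibition from mean treated vs mean control; Wilcoxon rank sum.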

Rattus norvegicus [3] = species on record: Rattus norvegicus; assay: Ex vivo inhibition of LTB4 production was determined; format: functional, organism-based
How it was run: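 Male Sprague-Dawley rats (225–275 g), fasted 18 h, given 50 mg/kg orally in 1.0 mL solution; controls received 1.0 mL vehicle; five rats per compound. Heparinized vena cava blood taken 2 h post-dose under anesthesia; 1.0 mL stimulated with A23187 (30 μM) 30 min at 37 °C. Plasma LTB4 by radioimmunoassay; percent inhibition from group mean vs control mean; Wilcoxon rank sum statistics.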

[4] = Rattus norvegicus, read-out: IC50

IC50 (Rattus norvegicus [1]; [4]) [nM] | Compound | further results
23900 | CCOc1c(C(C)O[Si](C)(C)C(C)(C)C)c(OC(C)=O)c2ccccc2c1OC (stereo unspecified) | 
720 | CCCCc1cc(OC)c2c(ccn2C)c1OC(C)=O | 
400 | CCc1c(CC)c(OC(C)=O)c2ccccc2c1OC | inhibition [2]: 74.8%
2050 | CCCCC1=CC(=O)c2occc2C1=O | 
11900 | CCCCc1cc(OC)c2occc2c1O | 
7350 | CCCCc1cc(OC)c2c(C)ccc(C)c2c1OC(C)=O | inhibition [2]: 19.1%
3860 | COc1cc(-c2ccccc2)c(OC(C)=O)c2ccn(C)c12 | 
15700 | CCc1c(CC)c(OC(C)=O)c2c(C)c(C)cc(C)c2c1OC | inhibition [2]: 14.7%
620 | CCCCc1cc(OC)c2c(C)cccc2c1OC(C)=O | inhibition [2]: 31.8%
11900 | CCCCc1cc(OC)c2c(C)cc(C)c(C)c2c1OC(C)=O | inhibition [2]: 35.4%
2200 | COc1cc(-c2ccccc2)c(O)c2ccoc12 | 
940 | CCCCCc1c(C(=O)OCC)c(OC)c2ccccc2c1OC(C)=O | 
1150 | CCCCc1c(CCCC)c(OC)c2occc2c1O | 
760 | CCCCc1c(C)c(OC(C)=O)c2ccn(C)c2c1OC | 
990 | CCCCc1c(CC)c(OC)c2ccccc2c1OC(C)=O | 
1470 | CCCCc1cc(OC)c2ccccc2c1O | 
4390 | COc1c(-c2ccccc2)c(-c2ccccc2)c(O)c2ccoc12 | 
1130 | CCCCc1c(CC)c(OC(C)=O)c2ccccc2c1OC | 
 | C=Cc1c(OCC)c(OC)c2ccccc2c1OC | IC50 (Rattus norvegicus [1]): Not Active
830 | CCc1c(CC)c(OC)c2c(C)cccc2c1OC(C)=O | inhibition [2]: 40.6%
5810 | CCOC(=O)c1c(-c2ccccc2)c(OC(C)=O)c2ccccc2c1OC | 
 | COc1c(-c2ccccc2)c(-c2ccccc2)c(OC(C)=O)c2ccn(C)c12 | IC50 (Rattus norvegicus [1]): Not Active
3760 | CCOC(=O)c1c(CC)c(OC)c2ccccc2c1OC(C)=O | 
23500 | CCCCC1=CC(=O)c2sccc2C1=O | 
40900 | CCCCc1cc(OC)c2ccccc2c1OC | 
890 | CCc1c(CC)c(OC)c2c(OC)cccc2c1OC(C)=O | 

IC50 (Rattus norvegicus [1]; [4]) [nM] | Compound | further results
14100 | CCCCc1cccc2c(OC)c(CC)c(CC)c(OC(C)=O)c12 | inhibition [2]: 30.5%
110 | CCCCc1cc(OC)c2occc2c1OC(C)=O | 
1430 | CCCc1c(CCC)c(OC(C)=O)c2ccccc2c1OC | 
44000 | CCCCc1cc(OC)c2c(C)c(C)c(C)c(C)c2c1OC(C)=O | inhibition [2]: 41.2%
6020 | CCCCc1c(CCCC)c(OC(C)=O)c2ccccc2c1OC | inhibition [2]: 29.2%
460 | CCCCc1cc(OC)c2sccc2c1OC(C)=O | 
1160 | CCOC(=O)c1c(CC)c(OC(C)=O)c2ccccc2c1OC | 
200 | CCCCc1c(C)c(OC)c2ccccc2c1OC(C)=O | 
8920 | CCCCCc1c(C(=O)OCC)c(OC(C)=O)c2ccccc2c1OC | 
86000 | CCOc1c(C(C)O)c(OC)c2ccccc2c1OC (stereo unspecified) | 
940 | CCCCc1ccc2c(OC(C)=O)c(CC)c(CC)c(OC)c2c1 | inhibition [2]: 17%
480 | CCCCc1ccc2c(OC(C)=O)c(CCCC)cc(OC)c2c1 | inhibition [2]: 19.2%
1250 | COc1c(C)c(-c2ccccc2)c(O)c2ccoc12 | 
37300 | CCc1c(CC)c(OC(C)=O)c2c(C)c(C)c(C)c(C)c2c1OC | inhibition [2]: -4.9%
1380 | CCCCc1cc(OC)c2ccc(OC)cc2c1OC(C)=O | 
1050 | CCCCc1cc(OC)c2sccc2c1O | 
2240 | CCCCC1=CC(=O)c2ccccc2C1=O | 
260 | CCCCc1cc(OC)c2c(OC)cccc2c1OC(C)=O | inhibition [2]: 17.5%
690 | CCc1c(CC)c(OC(C)=O)c2cc(OC)ccc2c1OC | 
440 | CCCCc1cc(OC)c2ccccc2c1OC(C)=O [BUNAPROLAST] | inhibition [2]: 61.1%
760 | CCCCc1c(C)c(OC)c2c(ccn2C)c1OC(C)=O | 
2030 | CCc1c(CC)c(OC)c2c(ccn2C)c1OC(C)=O | 
13000 | CCc1c(CC)c(OC(C)=O)c2c(C)ccc(C)c2c1OC | inhibition [2]: 50.6%
11000 | COc1c(-c2ccccc2)c(-c2ccccc2)c(OC(C)=O)c2ccccc12 | 
 | O=C1C=CC(=O)c2ccccc21 | IC50 (Rattus norvegicus [3]): < 20000 nM
